Screening data: PubChem BioAssay, Broad Institute
Only some compounds are listed: those with a hit (about 2% of all), similar ones and a draw of the others.
CAL PDZ FP-1 = CAL PDZ peptide-binding inhibitors, primary screen, biochemical, fluorescence polarization, Cer-tagged CAL PDZ, HTS | purified CAL PDZ, TMR-peptide fluorescence polarization, 1 h | inhibition, % at 20 µM | actives 0.02% (n = 330,000) | AID 504414, 2011;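 active = highest replicate inhibition of at least 40%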;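 note: plate controls were DMSO neutral control wells for no effect and unlabeled competitor peptide control wells for full effect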
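Test system: purified CerCALP PDZ construct; Compound dosing: one concentration, 20 µM compound; Also added: TMR-labelled reporter peptide T*-PRC34 bound in PDZ groove; Read-out: inhibition from polarization loss; Controls: unlabelled peptide and DMSO controls; Signal: FP readout, S and P plane fluorescence; Incubation: 1 h at RT.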
CDK5 p35 inh = inhibitors of human CDK5/p35 kinase, primary screen, biochemical, single concentration; Cyclin-dependent kinase 5 (Homo sapiens) + Cyclin-dependent kinase 5 activator 1 (Homo …; Recombinant CDK5/p35, ADP-Glo luminescence, 60 min; inhibition, % at 10 µM; actives 0.01% (n = 330,000); AID 488839, 2010;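 active = highest replicate inhibition of at least 50% and at least 75% of replicates reaching 50%; inconclusive = only one of the two criteria met; inactive = both criteria failed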;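 note: plate controls were DMSO neutral control for no effect and GW8510 at 10 µM for full effect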
Target sequence (Q00535 whole entry, looked up): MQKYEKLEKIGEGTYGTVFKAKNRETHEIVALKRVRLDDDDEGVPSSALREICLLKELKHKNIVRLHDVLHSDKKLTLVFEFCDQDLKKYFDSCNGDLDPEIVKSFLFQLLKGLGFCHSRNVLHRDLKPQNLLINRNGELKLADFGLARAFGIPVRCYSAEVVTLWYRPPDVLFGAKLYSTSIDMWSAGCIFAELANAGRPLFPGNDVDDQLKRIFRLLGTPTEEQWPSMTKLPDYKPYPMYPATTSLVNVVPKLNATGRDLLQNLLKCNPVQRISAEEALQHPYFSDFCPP
Target sequence (Q15078 whole entry, looked up): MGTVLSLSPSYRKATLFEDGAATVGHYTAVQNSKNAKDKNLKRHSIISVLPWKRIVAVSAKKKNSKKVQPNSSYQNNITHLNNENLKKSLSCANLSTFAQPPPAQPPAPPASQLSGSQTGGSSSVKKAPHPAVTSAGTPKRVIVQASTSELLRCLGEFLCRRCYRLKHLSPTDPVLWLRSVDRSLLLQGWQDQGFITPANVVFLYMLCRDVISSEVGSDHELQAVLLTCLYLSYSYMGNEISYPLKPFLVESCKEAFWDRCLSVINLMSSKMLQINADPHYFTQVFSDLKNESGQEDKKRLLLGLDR
dFosB act-1 = activators of delta FosB homodimer, primary screen, biochemical, fluorescence polarization, TAMRA-CDK5 oligo, single point | Protein FosB (Mus musculus), P13346 | purified delta FosB; percent of positive-control signal above neutral wells | activation, % at 25 µM | actives 0.99% (n = 340,000) | AID 493131, 2011;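 active = mean activation above about 17%, with every replicate also reaching it, limit read from the data, passing the limit was not always enough; inconclusive = only one of the two conditions met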
C2C12 statin = suppressors of statin myotoxicity in C2C12 myotubes, primary screen, cell-based, single point, plate reader | C2C12 myotubes + simvastatin, ATP luminescence, 48 h; scaled: DMSO 0, geranylgeraniol control 100 | rescue of ATP level, % at 7.49 µM | actives 0.78% (n = 330,000);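 active = mean ATP rescue above about 67%, or every replicate alone reaching that limit, limit read from the data, passing the limit was not always enough; inconclusive = no clear call, values can overlap the other calls; inactive = mean under the limit and some replicate under it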;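 note: myotubes were challenged with 10 µM simvastatin during compound exposure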
S100A4 MyoIIA = inhibitors of S100A4-myosin IIA peptide binding, primary screen, biochemical, fluorescence polarization, TAMRA-MyoIIA peptide; Protein S100-A4 (Homo sapiens), P26447; inhibition, % at 10.7 µM; actives 0.14% (n = 360,000); AID 652163, 2013;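 active = mean inhibition of at least 70% across replicates, with every replicate also reaching that level; inconclusive = mean inhibition reaches 70% but some replicates fall short; inactive = mean inhibition below 70%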
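Material: S100A4 monomer protein | Medium: HEPES pH 7.2 with CaCl2, KCl, NaCl, DTT, Triton | Reagent: Labelled myosin peptide probe, 5 nM | Doses: One dose per compound | Times: 5 min incubation before reading | Benchmarks: Neutral control DMSO, positive control TFP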
CAL PDZ FP-2 = untagged CAL PDZ binding inhibitors, primary screen, biochemical, fluorescence polarization, HTS; AID 602252, 2012; purified CAL PDZ, TMR-peptide fluorescence polarization, 1 h; inhibition, % at 24.9 µM; Golgi-associated PDZ and coiled-coil motif-containing protein (Homo sapiens), Q9HD26; actives 0.92% (n = 300,000);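 active = mean inhibition of at least 30% with at least half of replicates also reaching 30%; inconclusive = no clear call, values can overlap the other calls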;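 note: 0% = DMSO neutral control and 100% = excess unlabeled competitor peptide PRC23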
dFosB act-2 = activators of mouse delta FosB DNA binding, confirmation, biochemical, fluorescence polarization, TAMRA-CDK5 oligo, cherry-picked samples. 2,400 tested, under 10 active. shares compounds with dFosB act-1. purified delta FosB; normalised: neutral wells 0, positive control 100. activation, % at 24.9 µM. AID 588690, 2011;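 active = highest replicate activation at or above 34% and every replicate reaching that threshold; inconclusive = meets only one of the two criteria; inactive = meets neither criterion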;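 note: higher polarization means more probe DNA bound by delta FosB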
The depositor's hits bear a star; u = inconclusive; x = no result given.

SMILES	CAL PDZ FP-1	CDK5 p35 inh	dFosB act-1	C2C12 statin	S100A4 MyoIIA	CAL PDZ FP-2	dFosB act-2
O=C(Cn1c(C2CC2)nc2ccccc2c1=O)Nc1ccc(Br)cc1	x	1	6	1	x	-7	x
COc1ccc(NC(=O)N(C)C[C@H]2Oc3ccc(NC(=O)CCCCCC(=O)Nc4ccccc4N)cc3C(=O)N([C@H](C)CO)C[C@H]2C)cc1	x	x	x	x	2	x	x
CCC[N+]1(CC#CCC(c2ccccc2)c2ccccc2)CCCCC1	-1	1	-5	-290	-3	-6	x
Cc1ccc(C)c(NC(=O)C(OC(=O)c2ccc(CO)cc2)c2ccccc2)c1 (stereo not given)	1	1	35*	-6	-3	-1	3
O=C(CCSc1nc(-c2ccc3c(c2)OCO3)cc(C(F)(F)F)n1)NCc1ccco1	0	0	-6	2	1	x	x
COC(=O)CCCC(=O)N1CCCC(C(=O)c2ccccc2SC)C1 (stereo not given)	x	0	-4	0	-2	-1	x
Cc1ccc2nc(-c3ccc(NC(=O)CSc4ccccc4)cc3)[nH]c2c1	-3	1	25*	-42	x	-3	5
CN(CC(=O)Nc1ccc(Cl)c(C(F)(F)F)c1)C(=O)c1cc(-c2ccncc2)nc2ccccc12	-2	-1	66*	-38	-23	7	0
COc1ccc(NS(=O)(=O)c2ccc(OC)c(NC(=O)CNC(=O)c3ccc(OC)cc3)c2)cc1	0	0	39*	3	-1	-1	-4
CN(CC(=O)Nc1ccc(F)c(F)c1F)C(=O)c1cc(-c2ccncc2)nc2ccccc12	-3	1	-3	7	3	-4	x
O=C(O)c1ccc2c(c1)C(=O)N(CCC1=CCCCC1)C2=O	-1	0	0	-9	x	-3	x
C[C@H](O)[C@@H]1C(=O)N2CCc3ccc(N4CCN(C)CC4)cc3[C@@H]2C[C@@H]1N(C)C(=O)Nc1cc(Cl)cc(Cl)c1	0	2	1	-10	-2	-9	x
Cc1c(C(=O)NCc2cccc(C(F)(F)F)c2)sc(=O)n1Cc1ccc(C(=O)N(C)C)cc1	x	x	x	6	1	x	x
N#Cc1ccc(NC(=O)c2cc(-c3cccs3)on2)cc1	0	1	22*	5	-5	-5	6
Cc1ccc(-c2c(C(=O)N/N=C/c3ccc4c(c3)OCO4)nnn2-c2nonc2N)cc1	-2	x	45*	13	-1	1	0
CCOC1(OCC)OC(c2ccccc2)=C(C#N)C(C=Cc2ccccc2)C1(OCC)OCC (stereo not given)	x	x	x	x	19	x	x
CCCCN(CCCNC(=O)C1CCN(S(=O)(=O)N2CCOCC2)CC1)Cc1ccccc1	-1	-1	1	3	x	-1	x
COc1ccc(/C=N/NC(=O)c2ccc(COc3ccccc3Cl)o2)cc1	-3	0	28*	x	0	1	8
C/C(Cn1nc([N+](=O)[O-])cc1C)=N\NC(=O)c1cccc(Br)c1	0	0	-3	-5	x	0	x
Cc1ccc(NC(=O)Cn2nnc(C(=O)NCCc3ccccc3)c2N)c(C)c1	-1	1	29*	-6	x	-3	-10
COc1cc(NC(=O)c2nn(C)c3c2CS(=O)(=O)c2ccccc2-3)cc(OC)c1	-1	-1	23*	-30	-4	-5	0
CC(C)(C)NC(=O)Cn1nc(C(F)(F)F)c2c1CCCC2	0	0	-7	x	-1	-5	x
NS(=O)(=O)c1ccc(CNC(=O)c2cc(-c3ccccn3)nc3ccc(Cl)cc23)cc1	-1	3	21*	x	0	2	-2
O=C(COC(=O)/C=C/c1cc(Br)ccc1F)Nc1ccc2[nH]c(=O)[nH]c2c1	-3	-2	41*	-7	10	3	1
COc1cc(OC)c(-c2oc3ccccc3c(=O)c2O)c(OC)c1	-1	-2	-6	-8	7	-3	x
SMILES	CAL PDZ FP-1	CDK5 p35 inh	dFosB act-1	C2C12 statin	S100A4 MyoIIA	CAL PDZ FP-2	dFosB act-2
O=C(Cc1ccc(-n2c(=O)c3sccc3n(CC(=O)Nc3ccccc3F)c2=O)cc1)NCc1ccco1	0	0	52*	3	3	-5	5
CC1(C)Cc2c(sc(NC(=O)COc3ccc(Cl)cc3)c2C(N)=O)C(C)(C)N1	16	0	80*	-7	-14	-5	2
COc1cc(/C=N/Nc2nc(Nc3ccccc3)nc(N3CCOCC3)n2)ccc1OC(=O)c1ccco1	-3	0	54*	x	7	-6	3
CC(C)CNC(=O)c1ccccc1-c1ccccc1C(=O)O	0	1	-4	1	x	0	x
O=C(NCc1ccccn1)Nc1ccccc1	-1	0	3	10	-2	-1	x
CCC/C(O)=C1\C(=O)CCCC1=NC(C)C(=O)O (stereo not given)	-2	1	-11	10	-5	-1	x
CC(Sc1nnc2c(n1)[nH]c1ccccc12)C(=O)NC1CCCCC1 (stereo not given)	-5	9	22*	9	3	0	2
COc1ccc(/C=C/C(=O)OCC(=O)N2CCCCCC2)cc1OC	0	-1	-8	2	-10	-8	x
O=C(N/N=C/c1cccnc1)c1cc2c(ccc3ccccc32)o1	-4	0	32*	0	x	-1	-2
N#Cc1ccc(-c2ccc(OCC(=O)NCC(=O)Nc3ccc(F)c(F)c3F)cc2)cc1	0	-3	42*	6	5	1	7
COc1cc(OC)cc(C(=O)NC(=S)Nc2ccc3[nH]c(=O)[nH]c3c2)c1	0	-1	24*	-1	0	-2	-1
CS(=O)(=O)c1ccc(Cl)c(NC(=O)Cc2ccsc2)c1	-1	-4	0	0	0	-8	x
COc1ccc(NC(=O)COC(=O)c2ccc3c(c2)OCCO3)cc1OC	0	-1	48*	0	6	-6	2
Cc1ccc(OC(=O)c2sc3ncn(C)c(=O)c3c2C)cc1	-3	0	-10	4	6	-4	x
CC(C)C[C@@H](CN1CCC[C@@H]1CN1C(=O)C(=O)NC[C@@H]1Cc1ccccc1)N1C[C@H](Cc2ccccc2)N(CC2CCCCCC2)C(=O)C1=O	0	1	35*	1	3	-6	5
COCCCNC(=O)Cn1nnc(-c2ccc(NC(=O)c3ccc(F)cc3)cc2)n1	-3	-4	35*	0	x	-3	8
